Source: ChEMBL document CHEMBL4513216, “Probing the Open Global Health Chemical Diversity Library for Multistage-Active Starting Points for Next-Generation Antimalarials” (ACS Infect Dis, 2020)

Experiment: Toxicity liver stage against HepG2, at 10uM
Assay type: cell-based
Set-up: test concentration 10 uM, cell line HepG2-A16-CD81EGFP
Conditions: human, HepG2-A16-CD81EGFP cells; read-out: INHIBITION
Summary of the method: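 Uninfected HepG2-A16-CD81EGFP cells, 3 × 10^3 per well, 1536-well, plated on prespotted compound at 10 μM final, parasite-free screening media added to match infected plates; puromycin 10 μM positive, DMSO 0.5% negative; run in parallel with 48 h PbLuc assay at 37 °C, 5% CO2; viability by CellTiter-Glo luminescence, normalized to controls.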

Row | Structure (SMILES) | cytotoxicity at 10 µM [%]
1 | CC(C)(O)c1cc(CC2(NCc3ccco3)COC2)no1 | -1.7
2 | Cn1c(C(=O)NCC2(N)CCCC2)cc2ccccc21 | 7.8
3 | CCCSc1nc(N)c(NC(=O)c2ccc(OC)c(OC)c2)c(=O)[nH]1 | -8.7
4 | O=C(Nc1ccc2c(c1)OCO2)N1CCN(CCn2cccn2)CC1 | 0.741
5 | CCOCC(=O)N1CCC(CSCc2ccco2)CC1 | -7.36
6 | Cn1nc(CNC(=O)CN2C(=O)CCC2=O)cc1C1CC1 | 2.89
7 | COc1cccc(N2CC3(CCN(c4ccncn4)C3)CC2=O)c1 (stereo not drawn) | 8.61
8 | CCOC(=O)C1CN(S(=O)(=O)C2CC2)Cc2ncn(CC)c21 (stereo not drawn) | 6.71
9 | CC(=O)N1CCC(c2nnc3ccc(C(=O)NC(C)C)cn23)C1 (stereo not drawn) | 6.37
10 | CNC(=O)N1CCc2nc(C(=O)Nc3cccnc3)sc2CC1 | 1.99
11 | CC(=O)NCC(=O)N1CCC2(CC1)NC(=O)CC2c1cnn(C)c1 (stereo not drawn) | -0.113
12 | Cc1noc([C@@]23CCO[C@@H]2CCN(C(=O)CN(C)C)C3)n1 | 10.1
13 | CCC(=O)NS(=O)(=O)c1cccnc1Nc1cccc(Cl)c1Cl | 0.0207
14 | COc1ncc(NC(=O)Nc2cc(C)ccc2OC)cn1 | 2.76
15 | Cc1cc(C(F)(F)F)nn1CCCNC(=O)C1CCCC1 | -4.93
16 | Cc1cc2c(cc1NC(N)=O)OCO2 | 3.13
17 | COc1cccc(CNCc2cccc(Cl)c2)c1O | 1.29
18 | OCCN1CCCC(c2cccc(-c3ccccc3F)n2)C1 (stereo not drawn) | 5.68
19 | CC(=O)Nc1cccc([C@H]2C[C@@H](NC(C)=O)CCO2)c1 | -0.825
20 | Cc1nn(C)cc1CN1CCN(CC2(c3ccccc3)CC2)CC1 | 1.25
21 | NC(=O)C1CN(Cc2c[nH]cn2)CCN(C2CCOCC2)C1 (stereo not drawn) | 3.83
22 | O=C1CC(C(=O)Nc2nnc(-c3ccccn3)[nH]2)c2ccccc2N1 (stereo not drawn) | 7.92

Row | Structure (SMILES) | cytotoxicity at 10 µM [%]
23 | Cc1ccc(CC(=O)NC2CCN(c3cccc(Cl)c3)C2)cn1 (stereo not drawn) | 2.49
24 | Cc1cnc(CCNC(=O)NCCc2ccc(O)cc2)s1 | -0.276
25 | Cc1cnn(C2CCCN(C(=O)c3cc(-c4cccs4)n[nH]3)C2)c1 (stereo not drawn) | -7.83
26 | COc1cc(C)sc1C(=O)NCCNc1ccccc1 | -7.64
27 | O=C(NCCNc1ncccn1)N1CCc2ccccc2C1 | -5.65
28 | CN(Cc1ccc2c(c1)OCCO2)Cn1nc(C(C)(C)C)ccc1=O | -12.4
29 | CC1CCN(S(=O)(=O)N2Cc3ccccc3C[C@H]2C(N)=O)CC1 | -6.64
30 | COC(=O)CCCN(C)C(=O)c1cc(F)cc2[nH]cnc12 | -2.23
31 | CCc1nn(C)c2[nH]nc(NC(=O)c3cccnc3OC)c12 | -8.98
32 | CCN(CC)S(=O)(=O)N1CCCC1C(=O)N1CCSCC1 (stereo not drawn) | -4.71
33 | CSc1ccc(OC(C)C(=O)Nc2cc(C)n[nH]2)cc1 (stereo not drawn) | 8.64
34 | Cc1occc1C(=O)N1C[C@@H]2CCCO[C@@H]2[C@H](NS(C)(=O)=O)C1 | -95.3
35 | O=C(C1CC=CC1)N1CC[C@@H](O)[C@H]1Cc1cccnc1 | -99.4
36 | Cn1cc(CN2CCCC3(CCN(C(=O)c4ccoc4)C3)C2)cn1 (stereo not drawn) | -71.9
37 | c1ccc(-c2nnn3c2COC(CNCC2CC2)C3)cc1 (stereo not drawn) | -77.8
38 | O=C(c1ccncn1)N1CCC[C@]2(C[C@@H](OCC3CC3)CO2)C1 | -78.9
39 | CS(=O)(=O)CC(=O)N1C[C@@H]2CN(Cc3ccoc3)CCO[C@@H]2C1 | -69.2
40 | CO[C@H]1CO[C@@]2(CCCN(S(=O)(=O)c3ccccc3)C2)C1 | -81.9
41 | Cc1cc(CN2CCC3(CC2)C(=O)NCCN3CC2CC2)oc1C | -67.5
42 | O=C(c1ccoc1)N1CC[C@@H]2[C@H]1CCC(=O)N2c1ccccc1 | -0.362
43 | Cn1cc(CN2CCCC(CCc3ccccc3C(F)(F)F)C2)cn1 (stereo not drawn) | -4.24
44 | COc1cccc(C(=O)C2CCCN(c3nccc(N)n3)C2)c1 (stereo not drawn) | -1.82

Row | Structure (SMILES) | cytotoxicity at 10 µM [%]
45 | COc1cc(N(C)Cc2noc(CC(C)C)n2)ncn1 | -0.71
46 | CCc1nnc(CN(CC)C(=O)C2CC(=O)N(C3CCCC3)C2)o1 (stereo not drawn) | -2.57
47 | COCCCN1CCCC(c2nccn2CC2CCC2)C1 (stereo not drawn) | -3.94
48 | Cc1nccn1-c1ccc(N2CCC(N[C@H](C)C(C)C)CC2)cc1 | -6.39
49 | COCC1CCCN(C(=O)c2ccc(N(C)Cc3cnn(C)c3)nc2)C1 (stereo not drawn) | -3.97
50 | CN(CCc1ccccc1)Cc1nc(Cc2cccc(F)c2)no1 | 0.276
51 | CC(=O)NCC(=O)N1CCc2[nH]c(-c3ccccc3)nc2C1 | -0.591
52 | Cc1c(C(C)NCc2cnn(C)c2)cnn1-c1ccccc1 (stereo not drawn) | -5.78
53 | CNC(=O)C1CCCN1c1nc(C)c2ccccc2n1 (stereo not drawn) | 10.4
54 | COCCN1CCN(Cc2cccnc2)[C@H]2CS(=O)(=O)C[C@H]21 | 6.03
55 | CS(=O)(=O)c1ccc(CC(=O)N2CCN3CCNC(=O)C3C2)cc1 (stereo not drawn) | -3.34
56 | Cc1ccccc1N1CCN(C(=O)c2cnc(C3CC3)nc2)C(C)C1 (stereo not drawn) | 2.09
57 | Cn1cc(CN2CCCC(CCc3ccc(F)cc3F)C2)cn1 (stereo not drawn) | -10.4
58 | O=C(O)[C@]12CCCN(Cc3ccccn3)[C@@H]1CCN(c1cnccn1)C2 | 2.12
59 | CS(=O)(=O)NCCC1CCCN(Cc2ccccc2F)C1 (stereo not drawn) | -1.25
60 | COc1ccc(C(C(=O)O)N2CCN(C3CCCC3)CC2)cc1C (stereo not drawn) | -8.77
61 | CCOCCn1c(=O)n(CCC(C)C)c2ncc(C(=O)O)cc21 | 2.62
62 | COc1ccc(NC(=O)CCC2CCCN(S(=O)(=O)C3CC3)C2)cc1Cl (stereo not drawn) | 11.3
63 | CC(C)Cc1cc(C(=O)N2CC(OCc3ccccc3F)C2)n(C)n1 | 8.92
64 | Nc1ncccc1CN1C[C@@H](C(=O)O)[C@H](c2cccc(F)c2)C1 | -11.1
65 | CN1CC2(CCN(CCCOCc3ccccc3)CC2)OC1=O | 3.12
66 | Cc1noc(CNc2ccc(C(=O)N3CCCC(C)C3)cc2C)n1 (stereo not drawn) | -4.07

Row | Structure (SMILES) | cytotoxicity at 10 µM [%]
67 | COc1c(CNC2CCCN(c3ncccn3)C2)c(C(C)C)nn1C (stereo not drawn) | -9.94
68 | CN(CC(=O)Nc1cccnc1)C1CCCN(c2cccnn2)C1 (stereo not drawn) | -2.42
69 | CCCN1CCC(CNC(=O)C2(c3ccccc3)CCC2)C1 (stereo not drawn) | -6.29
70 | CN1CCOC(CN(C(=O)CCc2ccco2)c2nccs2)C1 (stereo not drawn) | -16.1
71 | Cn1cc(-c2nc(CN3CCN(c4nccs4)CC3)cs2)cn1 | -7.45
72 | Cc1nnc2n1CCN(CCS(=O)(=O)c1ccc(Cl)cc1)C2 | -4.53
73 | CCc1nc(CN2CCCN(C(=O)CC(C)OC)CC2)cs1 (stereo not drawn) | -24.7
74 | CC1CCN(S(=O)(=O)NCc2ccccc2Cn2cccn2)CC1 | 7.4
75 | Cc1nc(CN2CCN(C(=O)CCc3ccco3)CC2)cs1 | -4.39
76 | O=C(CCOc1ccc(Br)cc1)N1CCN(c2cnccn2)CC1 | 0.207
77 | COc1ccc(F)cc1CN1CCCC1Cn1nc(C)nc1C (stereo not drawn) | -2.41
78 | CCc1nc(C2CCCN(C(=O)c3ccc(O)nc3)C2)no1 (stereo not drawn) | -11.7
79 | COc1ccc(CC(=O)N2CCCC2Cn2cc(C)cn2)c(OC)c1 (stereo not drawn) | -18
80 | Cc1nc(CN2CCCN(C(=O)COCC3CC3)CC2)cs1 | -11
81 | Cc1cnc(C(=O)N2CCCC(n3ccnc3C)C2)cn1 (stereo not drawn) | -10.8
82 | CC(C)c1noc(CCCC(=O)N2CCN(Cc3ccncc3)CC2)n1 | -6.59
83 | COc1cccc2cc(CNC(=O)N3CCCC(O)C3)oc12 (stereo not drawn) | -8.8
84 | O=C(NCCCN1CCc2ccccc2C1)c1cccnc1O | -3.49
85 | O=C(Cc1csc(-c2ccco2)n1)N1CCN(c2cnccn2)CC1 | 0.0241
86 | CC(=O)N(Cc1noc(C)n1)C1CCN(Cc2ccccc2C#N)C1 (stereo not drawn) | -1.76
87 | CC(Cn1cccn1)NC(=O)CCc1ccc(S(N)(=O)=O)cc1 (stereo not drawn) | -2.02
88 | CC(C)c1nc2n(n1)CC(NCc1nc(-c3cccnc3)no1)CC2 (stereo not drawn) | 4.04

Row | Structure (SMILES) | cytotoxicity at 10 µM [%]
89 | CCN1C[C@H]2C3(CCN(C(=O)NC(C)C)CC3)CC[C@@]2(C(=O)NC)C1 | -106
90 | CN(C)C(=O)COC1COC2(CCN(c3cccc(F)c3)CC2)C1 (stereo not drawn) | -66
91 | O=C(O)[C@]12CCCN(Cc3ccco3)C[C@H]1CN(c1ncccn1)C2 | 7.34
92 | CC[C@H]1N(C)CCC[C@]12CCC(=O)N2Cc1ccncc1 | 7.99
93 | Cc1cccc(CN2C[C@@H]3CN(C(=O)c4cnccn4)C[C@@H]3C2=O)n1 | 3.14
94 | Cc1ccc(N2C[C@@H]3CN(Cc4csc(C)n4)CCO[C@@H]3C2)nn1 | 7.64
95 | Cc1nc(COC[C@@]23CCC[C@@H]2CN(Cc2nccs2)C3)cs1 | 12.9
96 | COc1cccc(CN2C[C@@H]3COC[C@]3(CNC(=O)C3CC3)C2)c1 | -99
97 | CCS(=O)(=O)N1CC[C@H](OC)[C@H]2CN(Cc3ccncc3)C[C@H]21 | 10.3
98 | CCS(=O)(=O)N1Cc2ncn(C)c2C(COCC2CCOCC2)C1 (stereo not drawn) | -72.6
99 | Cc1nc(COC[C@H]2CC[C@H]3[C@H](CCN3c3ncccn3)O2)cs1 | -71.2
100 | CCOCCN1Cc2cnn(C)c2C(COCC)C1 (stereo not drawn) | -62.6
101 | c1cnc(N2CCO[C@H]3CN(Cc4csnn4)C[C@H]32)nc1 | -70.7
102 | CN1CC(=O)N(c2ccccc2)CC12CCN(S(C)(=O)=O)C2 (stereo not drawn) | -75.7
103 | COc1cccc(CN2CCC3(CCN(C(=O)[C@H]4CCCO4)CC3)C2)c1 | 6.57
104 | C[C@@H]1CN(C2CCOCC2)C[C@]12CCN(c1cccnc1)C2=O | 5.95
105 | CCC(=O)N1CCN(CCn2cccn2)c2ncccc2C1 | -106
106 | CN(Cc1ccco1)C1CCC12CCN(C(=O)C1CCOCC1)CC2 (stereo not drawn) | -2.92
107 | O=C(NCC1CC1)[C@H]1C[C@H]2CN(S(=O)(=O)Cc3ccccc3)C[C@@H]1O2 | 7.56
108 | O=C(CC1[C@H]2CN(C(=O)CO)C[C@@H]12)Nc1cccnc1 (stereo partly drawn) | 9.19
